Experimental data collected from several papers.
Compare with care: the assays were run in different laboratories. Values after ≈ are worked out from the molar mass of the structure shown.

SMILES | tested on | test | system | setting | quantity | result
CCc1ccc(C=Nc2ccc(SCc3cc(=O)c(O)co3)cc2)cc1 |  | DPPH scavenging, absorbance |  | 30 min | IC50 | 20.5 µM
O=C(NCc1ccc(C(F)(F)F)cc1)c1cn(Cc2ccc(F)cc2)c2ccc(Oc3ccccc3)cc2c1=O | MCF7 | cell growth or viability, MTT |  | 24 h | IC50 | 109 µM
O=C(Nc1ccc(Cl)cc1)Nc1cccc(-c2cn(Cc3ccc(Br)cc3)nn2)c1 | MCF7 | cell growth or viability, CCK-8 |  | 50 µM, 48 h | viability | 96.5%
Cc1cccc(C=Nc2ccc(SCc3cc(=O)c(O)co3)cc2)c1 |  | DPPH scavenging, absorbance |  | 30 min | IC50 | 26.7 µM
O=C(N1CCC2(CC1)OCC(CNS(=O)(=O)c1ccc(-c3ccccc3)cc1)O2)C1(c2ccccc2)CCCC1 (centres unmarked) | Chikungunya virus | viral replication, inhibitor |  | 40 µM | inhibition | 75%
CC(C)C[C@@H](NC(=O)[C@H](C)NC(=O)CNC(=O)[C@@H](NC=O)C(C)C)C(=O)N[C@@H](C)C(=O)N[C@@H](C(=O)N[C@H](C(=O)N[C@@H](C(=O)N[C@@H](Cc1c[nH]c2ccccc12)C(=O)N[C@H](CC(C)C)C(=O)N[C@@H](Cc1ccc2cc[nH]c2c1)C(=O)N[C@H](CC(C)C)C(=O)N[C@@H](Cc1c[nH]c2ccccc12)C(=O)N[C@H](CC(C)C)C(=O)N[C@@H](Cc1c[nH]c2ccccc12)C(=O)NCCO)C(C)C)C(C)C)C(C)C | MCF7 | cell growth or viability, SRB |  | 48 h | GI50 | 0.11 µM
CC(Oc1ccc(O)cc1)(P(=O)(O)O)P(=O)(O)O | Chikungunya virus | viral replication | Vero |  | IC50 | 548 µM
S=P1(C2CCCCC2)CCCCC1 | SW-620 | cell growth or viability, MTT |  | 72 h | IC50 | > 100 µM
S=c1[nH]nc(NCNc2n[nH]c(=S)s2)s1 | Xanthomonas oryzae | microbial growth |  |  | EC50 | 16 µg/mL (≈ 57.5 µM)
O=C(NCc1ccc(F)cc1)c1cn(Cc2ccc(C(F)(F)F)cc2)c2ccc(Oc3ccccc3)cc2c1=O | MCF7 | cell growth or viability, MTT |  | 48 h | IC50 | 4.36 µM
COc1cccc(C=Nc2ccc(SCc3cc(=O)c(O)co3)cc2)c1 |  | DPPH scavenging, absorbance |  | 30 min | IC50 | 11.6 µM
O=C(NCc1ccc(C(F)(F)F)cc1)c1cn(Cc2ccc(Cl)cc2)c2ccc(Oc3ccccc3)cc2c1=O | MCF7 | cell growth or viability, MTT |  | 24 h | IC50 | 177 µM
O=c1cc(CSc2ccc(N=Cc3ccccc3[N+](=O)[O-])cc2)occ1O |  | DPPH scavenging, absorbance |  | 30 min | IC50 | 14.3 µM
O=C(NCc1ccc(F)cc1)c1cn(Cc2ccc(F)cc2)c2ccc(Oc3ccccc3)cc2c1=O | MCF7 | cell growth or viability, MTT |  |  | IC50 | ≥ 200 µM
CCCCS(=O)(=O)NCC1COC2(CCN(C(=O)C3(c4ccccc4)CCCC3)CC2)O1 (centres unmarked) | Chikungunya virus | viral replication, inhibitor |  | 40 µM | inhibition | 95%
CCc1ccccc1C=Nc1ccc(SCc2cc(=O)c(O)co2)cc1 |  | DPPH scavenging, absorbance |  | 30 min | IC50 | 25.2 µM
CC[C@H](C)C[C@H](C)CCCCCCCCC(=O)N[C@H]1C[C@@H](O)[C@@H](NCCN)NC(=O)[C@@H]2[C@@H](O)CCN2C(=O)[C@H]([C@H](O)CCN)NC(=O)[C@H]([C@H](O)[C@@H](O)c2ccc(O)cc2)NC(=O)[C@@H]2C[C@@H](O)CN2C(=O)[C@H]([C@@H](C)O)NC1=O | Candidozyma auris | microbial growth, broth dilution |  | 48 h | MIC | 2 µg/mL (≈ 1.83 µM)
